Data taken from PubChem BioAssay.
Records with an inconclusive call do not appear.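 Rule for the calls, unless noted: active = growth inhibition above 25% in both replicates, a cutoff set 3 SD above the mean; inconclusive = above 25% in only one replicate; inactive = the rest.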

Experiments:
[1] = S. cerevisiae growth inhibition in permissive medium (OD615), pilot counter-assay for S. cerevisiae lifespan shortening project, permissive growth control (AID 705); settings: OD615, 24 h, at 10 µM, hits give high values
Method in brief: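 Material: engineered DeaD yeast; Compound: one dose 10 µM, DMSO 0.25% final; Detection: absorbance (optical density) at 615 nm; Buffer or medium: permissive raffinose/galactose medium; Timing: 24 h exposure, 30 °C.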

[2] = S. cerevisiae growth inhibition in restrictive medium, OD615, pilot screen, restrictive growth control, yeast lifespan reduction project (AID 706;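 active = growth inhibition above a set limit, 3 SD over mean compound inhibition, in both replicates, cut at about 43% in these data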;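 note: modified DeaD lifespan yeast strain shifted to restrictive glucose medium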); settings: OD615, 48 h, at 10 µM, hits give high values
Method in brief: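 Buffer or medium: restrictive glucose medium (CSMM-D); test system: modified S. cerevisiae; doses: single dose of 10 µM compound final, 0.25% DMSO; schedule: 48 h compound exposure at 30 °C; detection: absorbance (optical density) measured at 615 nm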

[3] = doxorubicin toxicity protection in MRP-1 cells – H69AR cells, CellTiter-Glo, duplicate, MRP-1 activator project, pilot screen (AID 807;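 active = viability increase at or above a cutoff of the median across tested compounds plus 3 SD, cut at about 8.5% in these data, passing the limit was not always enough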;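 note: compound pretreatment 18-22 h then 72 h combined with doxorubicin; 0% = doxorubicin alone and 100% = vehicle without doxorubicin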); settings: H69AR viability with doxorubicin, CellTiter-Glo luminescence; at 10 µM; hits give high values
[4] = viability of HCT116 without oncogenic beta-catenin – human colon tumor cells, pilot screen (AID 823;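 active = cell viability at or below a set limit in both duplicate runs, the limit being the all-compound median minus 4 SD, cut at about 23% in these data, passing the limit was not always enough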;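 note: 0% = wells killed by 20 µM Hyamine and 100% = untreated DMSO cell wells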); settings: HCT116 beta-catenin knockout viability, CellTiter-Glo, 60 h; at 10 µM; hits give low values
[5] = viability of PTEN-null HCT116 cells – cell-based, HCT116 clonal line, CellTiter-Glo, pilot screen (AID 824;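 active = viability at or below 27.92% in each of two runs, the all-compound median minus 4 SD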;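 note: 0% = 20 µM Hyamine control and 100% = vehicle cell control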); settings: HCT116 PTEN-deleted viability, 60 h, at 10 µM, hits give low values
[6] = RAM pathway blockade in budding yeast – dse1pr::URA3 reporter, 5-FOA selection, pilot screen (AID 869;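 active = inhibition over a set limit, the all-compound mean plus 3 SD, in both replicate runs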;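 note: 0% = DMSO wells with no growth and 100% = 10 µM 1-NA-PP1 with full growth; RAM network block rescues cells from 5-FOA so hits raise OD615 growth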); settings: S. cerevisiae dse1pr::URA3 5-FOA growth, OD615, 2 d; at 10 µM; hits give high values; strain carries analog-sensitive mutant Cbk1 kinase
[7] = RAM signaling pathway blockade in yeast – S. cerevisiae, Pdr1DBD-CYC8 efflux-inhibited sensitized strain, primary screen (AID 1298;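 active = RAM network inhibition above 8.4% in each of two replicates, 3 SD over the compound average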;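 note: 0% = DMSO untreated cells without growth and 100% = 10 µM 1-NA-PP1 full growth; higher means more yeast growth rescued from 5-FOA killing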); settings: S. cerevisiae cbk1-as DSE1-URA3 strain, 5-FOA growth OD615, 2 d; at 50 µM; hits give high values

O=C(c1ccc(CS(=O)(=O)c2ccc(Br)cc2)o1)N1CCCCCC1
inactive: growth inhibition [1] -9.29% | growth inhibition [2] -18.8% | viability increase [3] -2.25% | viability [4] 87.9% | viability [5] 92.2% | inhibition [6] 0.185% | RAM network inhibition [7] 9.94%

Cc1cc(=O)oc2c(N)c(O)ccc12
inactive: growth inhibition [1] -4.57% | growth inhibition [2] -11.6% | viability increase [3] -4.95% | viability [4] 101% | viability [5] 98.5% | inhibition [6] 0.53% | RAM network inhibition [7] 1.88%

CC(C)NC(=O)c1ccc(CS(=O)(=O)c2ccc(Br)cc2)o1
inactive: growth inhibition [1] 4.63% | growth inhibition [2] 3.97% | viability increase [3] -1.73% | viability [4] 87.1% | viability [5] 95.1% | inhibition [6] 1.95% | RAM network inhibition [7] 4.82%

CCCN(CCC)C(=O)c1ccc2c(c1)N(Cc1ccccc1)C(=O)CS2=O (stereo not drawn)
inactive: growth inhibition [1] 2.79% | growth inhibition [2] -7.64% | viability increase [3] -2.62% | viability [4] 88.1% | viability [5] 83.4% | inhibition [6] 0.885% | RAM network inhibition [7] 1.55%

CCOC(=O)N1CCN(c2cc(C)nc3nc(C)nn23)CC1
inactive: growth inhibition [1] -11.9% | growth inhibition [2] -9.88% | viability increase [3] -1.28% | viability [4] 105% | viability [5] 97.1% | inhibition [6] 3.44% | RAM network inhibition [7] 2.21%

O=C(c1cc2c(ccc3ccccc32)oc1=O)N1CCN(CCO)CC1
inactive: growth inhibition [1] -9.81% | growth inhibition [2] -3.65% | viability increase [3] -2.23% | viability [4] 88.8% | viability [5] 93.7% | inhibition [6] 3.29% | RAM network inhibition [7] -1.69%

CCc1nnc(NC(=O)CCN2C(=O)CCC2=O)s1
inactive: growth inhibition [1] 4.12% | growth inhibition [2] 5.96% | viability increase [3] 0.69% | viability [4] 97.3% | viability [5] 93.6% | inhibition [6] 0.52% | RAM network inhibition [7] 3.17%

COc1cc(/C=N/n2cnnc2)ccc1OCCOc1ccccc1
inactive: growth inhibition [1] 0.295% | growth inhibition [2] 1.02% | viability increase [3] -3.68% | viability [4] 104% | viability [5] 91.8% | inhibition [6] 3.07% | RAM network inhibition [7] 5.62%

CN1CCN(c2ccccc2NC(=O)Cc2cn(C)c3ccccc23)CC1
inactive: growth inhibition [1] 3.05% | growth inhibition [2] -4.69% | viability increase [3] -2.96% | viability [4] 92.8% | viability [5] 93.7% | inhibition [6] -0.845% | RAM network inhibition [7] 2.59%

O=C(Nc1ccc2ccccc2c1)c1cccnc1
inactive: growth inhibition [1] -3.92% | growth inhibition [2] 2.79% | viability increase [3] -3.85% | viability [4] 93.2% | viability [5] 81.5% | inhibition [6] 1.27% | RAM network inhibition [7] 4.91%

CCCS(=O)(=O)c1nc(S(=O)(=O)c2ccc(C)cc2)c(NCCN2CCOCC2)s1
inactive: growth inhibition [1] -8.93% | growth inhibition [2] -6.58% | viability increase [3] -0.11% | viability [4] 93.7% | viability [5] 86.7% | inhibition [6] 1.04% | RAM network inhibition [7] 6.38%

CCOC(=O)Cn1c(C)nc2ccccc21
inactive: growth inhibition [1] -14% | growth inhibition [2] -14% | viability increase [3] -1.63% | viability [4] 102% | viability [5] 105% | inhibition [6] 1.29% | RAM network inhibition [7] 1.95%

COc1ccccc1NC(=O)c1ccc(N)cc1
inactive: growth inhibition [1] -2% | growth inhibition [2] -2.66% | viability increase [3] 0.45% | viability [4] 105% | viability [5] 103% | inhibition [6] 2.87% | RAM network inhibition [7] 2.74%

CCOC(=O)Nc1ccccc1C(=O)N1CCOCC1
inactive: growth inhibition [1] -8.68% | growth inhibition [2] -2.7% | viability increase [3] -0.42% | viability [4] 97.5% | viability [5] 98% | inhibition [6] 1.89% | RAM network inhibition [7] 2.52%

COc1ccc(NC(=O)Nc2cccc(C)n2)cc1
inactive: growth inhibition [1] 6.65% | growth inhibition [2] 21.5% | viability increase [3] -1.44% | viability [4] 100% | viability [5] 88.4% | inhibition [6] 0.5% | RAM network inhibition [7] 3.92%

O=C(O)COc1ccc(Br)cc1/C=N/O
inactive: growth inhibition [1] 5.41% | growth inhibition [2] 3.78% | viability increase [3] -2.11% | viability [4] 92.7% | viability [5] 85.4% | inhibition [6] 0.975% | RAM network inhibition [7] 2.5%

COc1ccc(NC(=O)C2c3cc(OC)c(OC)cc3C(=O)N(C)C2c2cccnc2)cc1OC (stereo not drawn)
inactive: growth inhibition [1] -1.76% | growth inhibition [2] -0.86% | viability increase [3] -3.2% | viability [4] 94.8% | viability [5] 95.5% | inhibition [6] 0.645% | RAM network inhibition [7] 4.68%

CCSCCOC(=O)C1=C(C)N(C)C(=O)NC1c1cc(OC)ccc1OC (stereo not drawn)
inactive: growth inhibition [1] 0.26% | growth inhibition [2] -2.77% | viability increase [3] 1.05% | viability [4] 94.2% | viability [5] 93.8% | inhibition [6] 0.645% | RAM network inhibition [7] 2.69%

Cc1c(C(=O)Nc2ccncc2)sc2nc(-c3ccccc3)cn12
inactive: growth inhibition [1] 0.39% | growth inhibition [2] 9.21% | viability increase [3] 2.2% | viability [4] 89.2% | viability [5] 89.2% | inhibition [6] 0.99% | RAM network inhibition [7] -1.99%

CC(=O)Nc1c(-c2ccccc2)nc2ncccn12
inactive: growth inhibition [1] -4.64% | growth inhibition [2] -5.57% | viability increase [3] -0.33% | viability [4] 108% | viability [5] 95.4% | inhibition [6] 2.77% | RAM network inhibition [7] 0.97%

Cc1nc2cc(-c3cccc(F)c3)nn2c(C)c1CCC(=O)N1CCN(c2ccccn2)CC1
inactive: growth inhibition [1] -0.315% | growth inhibition [2] 3.5% | viability increase [3] -1.74% | viability [4] 87.2% | viability [5] 77.1% | inhibition [6] 0.32% | RAM network inhibition [7] 4.65%

Cc1ccc(NS(=O)(=O)c2cc(C(=O)O)ccc2Cl)cc1
inactive: growth inhibition [1] -5.58% | growth inhibition [2] -5.51% | viability increase [3] -1.55% | viability [4] 100% | viability [5] 95.2% | inhibition [6] 1.16% | RAM network inhibition [7] 7.99%

Cc1nc2sc(C(c3ccco3)N3CCC(C)CC3)c(O)n2n1 (stereo not drawn)
inactive: growth inhibition [1] -6.81% | growth inhibition [2] 1.09% | viability increase [3] -1.29% | viability [4] 102% | viability [5] 103% | inhibition [6] 0.77% | RAM network inhibition [7] 2.81%

CCn1cc(C(=O)NCCCN2CC(C)CC(C)C2)c(=O)c2cc(S(=O)(=O)N(C)C)ccc21 (stereo not drawn)
inactive: growth inhibition [1] -10.3% | growth inhibition [2] -19.1% | viability increase [3] -2.78% | viability [4] 96% | viability [5] 98.7% | inhibition [6] 0.88% | RAM network inhibition [7] -0.73%
